These results are taken from the RNAGym collection of RNA variant scans (doi:10.1002/anie.201605470).

B1: Osa-1-4 twister ribozyme (parent)
chain: CCGCCUAACACUGCCAAUGCCGGUCCCAAGCCCGGAUAAAAGUGGAGGGGGCGG

This series covers variants of B1. Description: self-cleavage, relative activity (ratio to wild type); higher = more cleavage; co-transcriptional. The essentials:
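A DNA template for a 54-nucleotide Oryza sativa twister ribozyme was synthesised with 97 % wild-type base and 1 % of each other base at the 48 positions downstream of the cleavage site. It was transcribed in vitro for 2 h at 37 °C, allowing co-transcriptional self-cleavage, then reverse-transcribed with a template-switching oligonucleotide, PCR-amplified and deep-sequenced. Cleavage status was scored from reads with or without upstream sequence. Relative activity is fraction cleaved normalised to wild type.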
For CCGCCUAACACUGCCCAUGCCGGUCCCAAGCCCGGAUAAAAGUUGAGGGGGCGG [A16C G44U], the self-cleavage is 0.94.

For the variant CCGCCUAACACUGCCCAUGCCGGUCCCAAGCCCGGAUAAAAGUCGAGGGGGCGG [A16C G44C], the self-cleavage was determined as 0.97.

CCGCCUAACACUGCCCAUGCCGGUCCCAAGCCCGGAUAAAAGUGGAGGCGGCGG [A16C G49C]: the self-cleavage worked out at 0.05.

As for CCGCCUAACACUGCCCAUGCCGGUCCCAAGCCCGGAUAAAAGUGGAGGUGGCGG [A16C G49U], the self-cleavage turned out to be 0.08.

Regarding CCGCCUAACACUGCCCAUGCCGGUCCCAAGCCCGGAUAAAAGUGGAGGAGGCGG [A16C G49A], the self-cleavage was found to be 0.09.

For the variant CCGCCUAACACUGCCCAUGCCGGUCCCAAGCCCGGAGAAAAGUGGAGGGGGCGG [A16C U37G], the self-cleavage turned out to be 0.96.

Consider CCGCCUAACACUGCCCAUGCCGGUCCCAAGCCCGGACAAAAGUGGAGGGGGCGG [A16C U37C], for which the self-cleavage came to 1.02.

CCGCCUAACACUGCCCAUGCCGGUCCCAAGCCCGGAAAAAAGUGGAGGGGGCGG [A16C U37A]: the self-cleavage was 0.84.

Consider CCGCCUAACACUGCCCAUGCCGGUCCCAAGCCCGGAUAAAAGUGCAGGGGGCGG [A16C G45C], for which the self-cleavage was determined as 0.05.

In the case of CCGCCUAACACUGCCCAUGCCGGUCCCAAGCCCGGAUAAAAGUGUAGGGGGCGG [A16C G45U], the self-cleavage is 0.09.

For the variant CCGCCUAACACUGCCCAUGCCGGUCCCAAGCCCGGAUAAAAGUGAAGGGGGCGG [A16C G45A], the self-cleavage amounted to 0.17.

Take CCGCCUAACACUGCCCAUGCCGGUCCCAAGCCCGGAUAAAAGUGGAGGGGGUGG [A16C C52U]: the self-cleavage is 0.98.

Regarding CCGCCUAACACUGCCCAUGCCGGUCCCAAGCCCGGAUAAAAGUGGAGGGGGGGG [A16C C52G], the self-cleavage was determined as 0.96.

For the variant CCGCCUAACACUGCCCAUGCCGGUCCCAAGCCCGGAUAAAAGUGGAGGGGGAGG [A16C C52A], the self-cleavage was 0.9.

In the case of CCGCCUAACACUGCCCAAGCCGGUCCCAAGCCCGGAUAAAAGUGGAGGGGGCGG [A16C U18A], the self-cleavage was 0.92.

As for CCGCCUAACACUGCCCACGCCGGUCCCAAGCCCGGAUAAAAGUGGAGGGGGCGG [A16C U18C], the self-cleavage stood at 0.91.

In the case of CCGCCUAACACUGCCCAGGCCGGUCCCAAGCCCGGAUAAAAGUGGAGGGGGCGG [A16C U18G], the self-cleavage was 0.85.

For the variant CCGCCUAACACUGCCCAUGCCGGUCCCAAGCCAGGAUAAAAGUGGAGGGGGCGG [A16C C33A], the self-cleavage was 0.08.

As for CCGCCUAACACUGCCCAUGCCGGUCCCAAGCCUGGAUAAAAGUGGAGGGGGCGG [A16C C33U], the self-cleavage came to 0.55.

For the variant CCGCCUAACACUGCCCAUGCCGGUCCCAAGCCGGGAUAAAAGUGGAGGGGGCGG [A16C C33G], the self-cleavage was 0.06.

CCGCCUAACACUGCUCAUGCCGGUCCCAAGCCCGGAUAAAAGUGGAGGGGGCGG [A16C C15U]: the self-cleavage was 0.62.

As to CCGCCUAACACUGCCCAUGCCGGUCCUAAGCCCGGAUAAAAGUGGAGGGGGCGG [A16C C27U], the self-cleavage amounted to 0.1.

Take CCGCCUAACACUGCCCAUGCCGGUCCGAAGCCCGGAUAAAAGUGGAGGGGGCGG [A16C C27G]: the self-cleavage is 0.06.

In the case of CCGCCUAACACUGCCCAUGCCGGUCCAAAGCCCGGAUAAAAGUGGAGGGGGCGG [A16C C27A], the self-cleavage came to 0.13.

Take CCGCCUAACACUGCCCAUGCCGGUCUCAAGCCCGGAUAAAAGUGGAGGGGGCGG [A16C C26U]: the self-cleavage was 0.76.

In the case of CCGCCUAACACUGCCCAUGCCGGUCACAAGCCCGGAUAAAAGUGGAGGGGGCGG [A16C C26A], the self-cleavage turned out to be 0.03.

For the variant CCGCCUAACACUGCCCAUGCCGGUCGCAAGCCCGGAUAAAAGUGGAGGGGGCGG [A16C C26G], the self-cleavage was found to be 0.1.

CCGCCUAACACUGCCCAUGCCGGUCCCAAGCCCGGAUAAAAGUGGAGGGGGCGU [A16C G54U]: the self-cleavage worked out at 0.88.

For CCGCCUAACACUGCCCAUGCCGGUCCCAAGCCCGGAUAAAAGUGGAGGGGGCGC [A16C G54C], the self-cleavage is 0.82.

With CCGCCUAACACUGCCCAUGCCGGUCCCAAGCCCGGAUAAAAGUGGAGGGGGCGA [A16C G54A], the self-cleavage was found to be 0.86.

In the case of CCGCCUAACACUGCCCAUGCCGGUCCCAAGCCCGGAUAAAAGUGGAGUGGGCGG [A16C G48U], the self-cleavage was 0.06.

For the variant CCGCCUAACACUGCCCAUGCCGGUCCCAAGCCCGGAUAAAAGUGGAGCGGGCGG [A16C G48C], the self-cleavage was 0.07.

Take CCGCCUAACACUGCCCAUGCCGGUCCCAAGCCCGGAUAAAAGUGGAGAGGGCGG [A16C G48A]: the self-cleavage stood at 0.06.

On to CCGCCUAACACUCCCCAUGCCGGUCCCAAGCCCGGAUAAAAGUGGAGGGGGCGG [A16C G13C], for which the self-cleavage came out at 0.04.

Consider CCGCCUAACACUUCCCAUGCCGGUCCCAAGCCCGGAUAAAAGUGGAGGGGGCGG [A16C G13U], for which the self-cleavage turned out to be 0.04.

CCGCCUAACACUACCCAUGCCGGUCCCAAGCCCGGAUAAAAGUGGAGGGGGCGG [A16C G13A]: the self-cleavage was 0.08.

Turning to CCGCCUAACACUGCCGAUGCCGGUCCCAAGCCCGGAUAAAAGUGGAGGGGGCGG [A16G], the self-cleavage was found to be 1.01.

For CCGCCUAACACUGCCCAUGCCGGUCCCAACCCCGGAUAAAAGUGGAGGGGGCGG [A16C G30C], the self-cleavage turned out to be 0.05.

Consider CCGCCUAACACUGCCCAUGCCGGUCCCAAACCCGGAUAAAAGUGGAGGGGGCGG [A16C G30A], for which the self-cleavage is 0.04.

CCGCCUAACACUGCCCAUGCCGGUCCCAAUCCCGGAUAAAAGUGGAGGGGGCGG [A16C G30U]: the self-cleavage came out at 0.04.

CCGCCUAACACUGCCCAUGCCGGUGCCAAGCCCGGAUAAAAGUGGAGGGGGCGG [A16C C25G]: the self-cleavage came to 0.1.

As for CCGCCUAACACUGCCCAUGCCGGUUCCAAGCCCGGAUAAAAGUGGAGGGGGCGG [A16C C25U], the self-cleavage is 0.72.

As to CCGCCUAACACUGCCCAUGCCGGUACCAAGCCCGGAUAAAAGUGGAGGGGGCGG [A16C C25A], the self-cleavage was 0.08.

With CCGCCUAACACUGCCCAUGCCGGUCCCAAGCCCGGAUAAAAGGGGAGGGGGCGG [A16C U43G], the self-cleavage stood at 0.16.

As to CCGCCUAACACUGCCCAUGCCGGUCCCAAGCCCGGAUAAAAGAGGAGGGGGCGG [A16C U43A], the self-cleavage is 0.7.

On to CCGCCUAACACUGCCCAUGCCGGUCCCAAGCCCGGAUAAAAGCGGAGGGGGCGG [A16C U43C], for which the self-cleavage was determined as 0.33.

For the variant CCGCCUAACACUGCCCAUGCCGAUCCCAAGCCCGGAUAAAAGUGGAGGGGGCGG [A16C G23A], the self-cleavage was 0.14.

For CCGCCUAACACUGCCCAUGCCGUUCCCAAGCCCGGAUAAAAGUGGAGGGGGCGG [A16C G23U], the self-cleavage turned out to be 0.06.

Regarding CCGCCUAACACUGCCCAUGCCGCUCCCAAGCCCGGAUAAAAGUGGAGGGGGCGG [A16C G23C], the self-cleavage was 0.04.
